Assay results: ChEMBL document CHEMBL5247578, “Effective synthesis of benzimidazoles-imidazo[1,2-a]pyrazine conjugates: A comparative study of mono-and bis-benzimidazoles for antitumor activity” (Eur J Med Chem, 2019)

Legend:
Type in all cases: functional
BT-549 = assay: Antiproliferative activity against human BT-549 cells assessed as cell growth inhibition at 10 uM incubated for 48 hrs by sulforhodamine B assay relative to control
How it was run: (§1)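 Single-dose NCI-60 prescreen at 10^-5 M. Cells in RPMI 1640 with 5% FBS and 2 mM L-glutamine, seeded 5,000–40,000 cells/well with 24 h preincubation, then drug exposure for 48 h at 37 °C under 5% CO2. Growth read by SRB staining of TCA-fixed cells at 515 nm against time-zero and untreated controls. Negative growth values denote cell kill.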

SF-539 = assay: Antiproliferative activity against human SF-539 cells assessed as cell growth inhibition at 10 uM incubated for 48 hrs by sulforhodamine B assay relative to control
How it was run: (§2)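 NCI-60 single-dose screen at 10^-5 M. Cells grown in RPMI 1640 with 5% FBS and 2 mM L-glutamine, plated at 5,000–40,000 cells/well, and preincubated 24 h. Drug (DMSO stock) added and incubated 48 h at 37 °C, 5% CO2. Adherent cells fixed with cold TCA, stained with 0.4% SRB in 1% acetic acid, dye solubilized in 10 mM trizma base, A515 read. Percent growth taken against time-zero and untreated control.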

HOP-92 = assay: Antiproliferative activity against human HOP-92 cells assessed as cell growth inhibition at 10 uM incubated for 48 hrs by sulforhodamine B assay relative to control
How it was run: (§3)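 NCI-60 one-dose prescreen at 10^-5 M. Cells grown in RPMI 1640 with 5% FBS and 2 mM glutamine, preincubated 24 h, then exposed 48 h at 37 °C. Adherent lines TCA-fixed, SRB-stained, A515 read. Growth percent relative to time-zero and control; negative values mean cell kill.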

Malme-3M = assay: Antiproliferative activity against human Malme-3M cells assessed as cell growth inhibition at 10 uM incubated for 48 hrs by sulforhodamine B assay relative to control; how it was run: as §2
SK-MEL-28 = assay: Antiproliferative activity against human SK-MEL-28 cells assessed as cell growth inhibition at 10 uM incubated for 48 hrs by sulforhodamine B assay relative to control; how it was run: as §2
SK-OV-3 = assay: Antiproliferative activity against human SK-OV-3 cells assessed as cell growth inhibition at 10 uM incubated for 48 hrs by sulforhodamine B assay relative to control; how it was run: as §2
NCI/ADR-RES = assay: Antiproliferative activity against human NCI/ADR-RES cells assessed as cell growth inhibition at 10 uM incubated for 48 hrs by sulforhodamine B assay relative to control; how it was run: as §2
NCI-H226 = assay: Antiproliferative activity against human NCI-H226 cells assessed as cell growth inhibition at 10 uM incubated for 48 hrs by sulforhodamine B assay relative to control; how it was run: as §2
IGROV-1 [1] = assay: Growth inhibition against human IGROV-1 cells incubated for 48 hrs by sulforhodamine B assay
SK-MEL-5 = assay: Antiproliferative activity against human SK-MEL-5 cells assessed as cell growth inhibition at 10 uM incubated for 48 hrs by sulforhodamine B assay relative to control; how it was run: as §2
NCI-H23 = assay: Antiproliferative activity against human NCI-H23 cells assessed as cell growth inhibition at 10 uM incubated for 48 hrs by sulforhodamine B assay relative to control; how it was run: as §2
NCI-H322M = assay: Antiproliferative activity against human NCI-H322M cells assessed as cell growth inhibition at 10 uM incubated for 48 hrs by sulforhodamine B assay relative to control; how it was run: as §2
HOP-62 = assay: Antiproliferative activity against human HOP-62 cells assessed as cell growth inhibition at 10 uM incubated for 48 hrs by sulforhodamine B assay relative to control; how it was run: as §3
IGROV-1 [2] = assay: Antiproliferative activity against human IGROV-1 cells assessed as cell growth inhibition at 10 uM incubated for 48 hrs by sulforhodamine B assay relative to control; how it was run: as §2
SF-295 = assay: Antiproliferative activity against human SF-295 cells assessed as cell growth inhibition at 10 uM incubated for 48 hrs by sulforhodamine B assay relative to control; how it was run: as §2
MDA-MB-435 = assay: Antiproliferative activity against human MDA-MB-435 cells assessed as cell growth inhibition at 10 uM incubated for 48 hrs by sulforhodamine B assay relative to control; how it was run: as §2
SNB-19 = assay: Antiproliferative activity against human SNB-19 cells assessed as cell growth inhibition at 10 uM incubated for 48 hrs by sulforhodamine B assay relative to control; how it was run: as §2
OVCAR-4 = assay: Antiproliferative activity against human OVCAR-4 cells assessed as cell growth inhibition at 10 uM incubated for 48 hrs by sulforhodamine B assay relative to control; how it was run: as §2
786-0 = assay: Antiproliferative activity against human 786-0 cells assessed as cell growth inhibition at 10 uM incubated for 48 hrs by sulforhodamine B assay relative to control; how it was run: as §1
SF-268 = assay: Antiproliferative activity against human SF-268 cells assessed as cell growth at 0.0000001 M incubated for 48 hrs by SRB assay relative to control; settings: dose 100 nM, read-out: Activity
UACC-257 = assay: Antiproliferative activity against human UACC-257 cells assessed as cell growth inhibition at 10 uM incubated for 48 hrs by sulforhodamine B assay relative to control; how it was run: as §2
MDA-MB-231 = assay: Antiproliferative activity against human MDA-MB-231 cells assessed as cell growth inhibition at 10 uM incubated for 48 hrs by sulforhodamine B assay relative to control; how it was run: as §2
HCT-15 = assay: Antiproliferative activity against human HCT-15 cells assessed as cell growth inhibition at 10 uM incubated for 48 hrs by sulforhodamine B assay relative to control; how it was run: as §3
MCF7 = assay: Antiproliferative activity against human MCF7 cells assessed as cell growth inhibition at 10 uM incubated for 48 hrs by sulforhodamine B assay relative to control; how it was run: as §2
COLO 205 = assay: Antiproliferative activity against human COLO 205 cells assessed as cell growth inhibition at 10 uM incubated for 48 hrs by sulforhodamine B assay relative to control; how it was run: as §1
SN12C = assay: Antiproliferative activity against human SN12C cells assessed as cell growth inhibition at 10 uM incubated for 48 hrs by sulforhodamine B assay relative to control; how it was run: as §2
MOLT-4 = assay: Antiproliferative activity against human MOLT-4 cells assessed as cell growth inhibition at 10 uM incubated for 48 hrs by sulforhodamine B assay relative to control; how it was run: as §2
HCC 2998 = assay: Antiproliferative activity against human HCC 2998 cells assessed as cell growth inhibition at 10 uM incubated for 48 hrs by sulforhodamine B assay relative to control; how it was run: as §3
TK-10 = assay: Antiproliferative activity against human TK-10 cells assessed as cell growth inhibition at 10 uM incubated for 48 hrs by sulforhodamine B assay relative to control; how it was run: as §2
CAKI-1 = assay: Antiproliferative activity against human CAKI-1 cells assessed as cell growth inhibition at 10 uM incubated for 48 hrs by sulforhodamine B assay relative to control; how it was run: as §1
UO-31 = assay: Antiproliferative activity against human UO-31 cells assessed as cell growth inhibition at 10 uM incubated for 48 hrs by sulforhodamine B assay relative to control; how it was run: as §2

c1ccc(Cn2cnc3ccc(-c4nc(-c5ccc6c(c5)ncn6C5CCCCC5)cn5ccnc45)cc32)cc1
inhibition at 10 µM (BT-549): -44.7% | inhibition at 10 µM (SF-539): -77.6% | inhibition at 10 µM (HOP-92): -83.6% | inhibition at 10 µM (Malme-3M): -15.4% | inhibition at 10 µM (SK-MEL-28): 99.6% | inhibition at 10 µM (SK-OV-3): -22.2% | inhibition at 10 µM (NCI/ADR-RES): 99.5% | inhibition at 10 µM (NCI-H226): -63.1% | GI50 (IGROV-1 [1]): 2140 nM | inhibition at 10 µM (SK-MEL-5): -84% | inhibition at 10 µM (NCI-H23): -22.8% | inhibition at 10 µM (NCI-H322M): 84% | inhibition at 10 µM (HOP-62): -9.39% | inhibition at 10 µM (IGROV-1 [2]): 94.2% | inhibition at 10 µM (SF-295): -81.3% | inhibition at 10 µM (MDA-MB-435): -6.16% | inhibition at 10 µM (SNB-19): 80.4% | inhibition at 10 µM (OVCAR-4): 83.2% | inhibition at 10 µM (786-0): -19.4% | growth at 0.1 µM (SF-268): 94% | inhibition at 10 µM (UACC-257): -32.7% | inhibition at 10 µM (MDA-MB-231): -70.1% | inhibition at 10 µM (HCT-15): -9.03% | inhibition at 10 µM (MCF7): 98% | inhibition at 10 µM (COLO 205): -29.9% | inhibition at 10 µM (SN12C): -35.4% | inhibition at 10 µM (MOLT-4): 95.6% | inhibition at 10 µM (HCC 2998): -88% | inhibition at 10 µM (TK-10): 94.8% | inhibition at 10 µM (CAKI-1): 56.7% | inhibition at 10 µM (UO-31): -51.4%
